The subject of data set [1] is Raji. Briefly: Inhibition of TPA-induced EBV-early antigen activation in human Raji cells assessed as EA activation at 1000 molar ratio after 48 hrs relative to control. The data set is classed as cell-based. The arrangement: scale not given: the % may be the effect or the level left. Particulars: human gammaherpesvirus 4. The method, boiled down:
(§1)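 Raji cells (non-producer sub-line, spontaneous EA under 0.1%) at 1×10^6/mL, incubated 37 °C for 48 h with n-butyric acid (4 mmol), TPA (32 pmol in DMSO) and compound in DMSO. Dose expressed as mol ratio to TPA (1000, 500, 100, 10). EA-positive cells were detected by indirect immunofluorescence with NPC patient serum, at least 500 cells counted. Assays were run in triplicate. Results are relative to butyrate+TPA control (100%). IC50 given in nM.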

In data set [2] the test system is Raji. Put plainly: Inhibition of TPA-induced EBV-early antigen activation in human Raji cells assessed as EA activation at 500 molar ratio after 48 hrs relative to control. It counts as cell-based. The arrangement: scale not given: the % may be the effect or the level left. To be noted: human gammaherpesvirus 4. In short, it runs like this:
as §1

The subject of data set [3] is Raji. Briefly: Inhibition of TPA-induced EBV-early antigen activation in human Raji cells assessed as EA activation at 100 molar ratio after 48 hrs relative to control. It counts as cell-based. Particulars: human gammaherpesvirus 4. The method, boiled down: as §1
Data set [4] concerns Raji. Briefly: Inhibition of TPA-induced EBV-early antigen activation in human Raji cells assessed as EA activation at 10 molar ratio after 48 hrs relative to control. The data set is classed as cell-based. To be noted: human gammaherpesvirus 4. The arrangement: scale not given: the % may be the effect or the level left. In short, it runs like this: as §1
The nature of data set [5]: Cytotoxicity against human Raji cells carrying EBV genome assessed as cell viability at 1000 molar ratio by trypan blue staining method. It counts as cell-based. Particulars: read-out: Activity. In short, it runs like this: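 Raji cells (EBV genome-carrying, in RPMI-1640 with 10% FBS) at 1×10^6/mL, incubated 48 h at 37 °C with n-butyric acid (4 mmol), TPA (32 pmol) and test compound in DMSO. Viability scored by Trypan Blue staining. Molar ratio means mol of compound per mol of TPA (32 pmol).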

The nature of data set [6]: Inhibition of TPA-induced EBV-early antigen activation in human Raji cells assessed as EA activation after 48 hrs. The data set is classed as cell-based, human gammaherpesvirus 4. The method, boiled down:
as §1

Data set [7] relates to Mus musculus. Briefly: Inhibition of DMBA-induced and TPA-promoted carcinogenesis in ICR mouse assessed as reduction of mouse bearing papillomas at 85 nmol administered 1 hr before TPA treatment measured after 10 to 15 weeks. It counts as functional. In short, it runs like this:
(§2)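 Female SPF ICR mice, 6 weeks old, 15 per group, backs shaved. Initiation was one topical dose of DMBA (390 nmol) in acetone 0.1 mL. Promotion was TPA (1.7 nmol) twice weekly, with compound given topically at 85 nmol. Papilloma incidence and papillomas per mouse were followed to week 20, and tumor length and width were recorded. Significance was set at P<0.05 versus the DMBA/TPA control.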

The test system of data set [8] is Mus musculus. Put plainly: Inhibition of DMBA-induced and TPA-promoted carcinogenesis in ICR mouse assessed as reduction of mouse bearing papillomas at 85 nmol administered 1 hr before TPA treatment measured after 20 weeks. It counts as functional. The method, boiled down:
as §2

In data set [9] the test system is Mus musculus. Briefly: Inhibition of DMBA-induced and TPA-promoted carcinogenesis in ICR mouse assessed as reduction of mouse bearing papillomas length at 85 nmol administered 1 hr before TPA treatment measured after 20 weeks. The data set is classed as functional. In short, it runs like this: as §2
The test system of data set [10] is Mus musculus. Briefly: Inhibition of DMBA-induced and TPA-promoted carcinogenesis in ICR mouse assessed as reduction of mouse bearing papillomas width at 85 nmol administered 1 hr before TPA treatment measured after 20 weeks. The data set is classed as functional. In short, it runs like this: as §2
Data set [11] is filed under the species Mus musculus. Briefly: Toxicity in ICR mouse assessed as change in body weight at 85 nmol. The data set is classed as organism-based. To be noted: in vivo.
The species named for data set [12] is Mus musculus. Briefly: Toxicity in ICR mouse assessed as lesional damage at 85 nmol. It counts as organism-based. Particulars: in vivo.
Data set [13] concerns Mus musculus. Briefly: Toxicity in ICR mouse assessed as edema at 85 nmol. It counts as organism-based. Particulars: in vivo.
For data set [14], the species on record is Mus musculus. Briefly: Toxicity in ICR mouse assessed as erosion at 85 nmol. Particulars: in vivo. The data set is classed as organism-based.
Data set [15] is filed under the species Mus musculus. Put plainly: Toxicity in ICR mouse assessed as ulcer at 85 nmol. It counts as organism-based. Particulars: in vivo.

The IC50 is the point on the concentration scale where inhibition reaches its midpoint. On to `CO[C@@H]1CC[C@@]2(C)[C@@H](CC[C@@]3(C)CC4=CC[C@H]5C(C)(C)[C@H](OC(=O)CC(C)(C)C(=O)O)CC[C@]5(C)[C@H]4CC[C@@H]32)C1(C)C`, for which the Activity was 0% with Raji [1]; 29.7% in the data set on Raji [2]; 91.5% in the data set with Raji [4]; 16 mm in the data set on Mus musculus [9]; 14 mm with Mus musculus [10]; “Non-toxic” in the data set filed under Mus musculus [11]. Besides, the Activity entry in the data set filed under Mus musculus [12], in the data set with Mus musculus [13], in the data set filed under Mus musculus [14] and in the data set filed under Mus musculus [15] was “Non-toxic” in each case. In the data set on Raji [3], the EA activation relative to control is 67.5%. In addition, the viability at 1000 molar ratio in [5] came to 60%. The IC50 in data set [6] was 251 nM. Also, the figures for the “inhibition (INH)” value in the data set on Mus musculus [7] and in the data set on Mus musculus [8] were 13.3% and 80%, respectively.

Regarding `CO[C@H]1CC[C@@]2(C)[C@@H](CC[C@@]3(C)CC4=CC[C@H]5C(C)(C)[C@H](OC(=O)c6cc(O)c(O)c(O)c6)CC[C@]5(C)[C@H]4CC[C@@H]32)C1(C)C`, the Activity was 2.2% in the data set with Raji [1]; 36.5% with Raji [2]; 91.5% with Raji [4]; 18 mm in the data set with Mus musculus [9]; 15 mm with Mus musculus [10]; “Non-toxic” in the data set filed under Mus musculus [11]. Moreover, the Activity entry in the data set filed under Mus musculus [12], with Mus musculus [13], in the data set listed under Mus musculus [14] and in the data set filed under Mus musculus [15] was “Non-toxic” each time. For the same compound, in the data set with Raji [3], the EA activation relative to control was determined as 71.3%. The viability at 1000 molar ratio in data set [5] came out at 60%. In [6], the IC50 was 290 nM. Besides, the entries for the “inhibition (INH)” value in the data set with Mus musculus [7] and in the data set on Mus musculus [8] were 20% and 86.6%, respectively.

As for `CO[C@@H]1CC[C@@]2(C)[C@@H](CC[C@@]3(C)CC4=CC[C@H]5C(C)(C)[C@H](OC(=O)CCC(=O)O)CC[C@]5(C)[C@H]4CC[C@@H]32)C1(C)C`, the values for the Activity with Raji [1], in the data set on Raji [2] and with Raji [4] were 0%, 32.4% and 92.4%, respectively. Besides, the EA activation relative to control in the data set with Raji [3] stood at 68.3%. The viability at 1000 molar ratio in data set [5] was found to be 60%. Moreover, the concentration for half-maximal inhibition (IC50) in data set [6] worked out at 281 nM.

Turning to `CO[C@H]1CC[C@@]2(C)[C@@H](CC[C@@]3(C)CC4=CC[C@H]5C(C)(C)[C@H](OC(=O)CCC(=O)Oc6ccc(-c7coc8cc(O)ccc8c7=O)cc6)CC[C@]5(C)[C@H]4CC[C@@H]32)C1(C)C`, the Activity turned out to be 15% in the data set with Raji [1], 49.4% with Raji [2] and 100% in the data set on Raji [4]. Also, in the data set on Raji [3], the EA activation relative to control stood at 82.6%. The viability at 1000 molar ratio in data set [5] amounted to 60%. In data set [6], the IC50 amounted to 495 nM.

For the compound `CO[C@@H]1CC[C@@]2(C)[C@@H](CC[C@@]3(C)CC4=CC[C@H]5C(C)(C)[C@H](OC(=O)CCC(=O)Oc6ccc([C@@H]7CC(=O)c8c(O)cc(O)cc8O7)cc6)CC[C@]5(C)[C@H]4CC[C@@H]32)C1(C)C`, the Activity worked out at 14.3% with Raji [1], 48.7% in the data set with Raji [2] and 100% in the data set with Raji [4]. Moreover, the EA activation relative to control in the data set with Raji [3] was 81%. The viability at 1000 molar ratio in data set [5] amounted to 60%. The IC50 in [6] was found to be 473 nM.

Turning to `COc1c(O)cc(C(=O)O[C@@H]2CC[C@]3(C)[C@H]4CC[C@H]5[C@@](C)(CC[C@H]6C(C)(C)[C@@H](OC)CC[C@@]65C)CC4=CC[C@H]3C2(C)C)cc1O`, the Activity with Raji [1] was determined as 4.7%; in the data set with Raji [2] it was 37.8%; in the data set on Raji [4], 93.4%. For the same compound, the EA activation relative to control in the data set on Raji [3] was found to be 72.5%. In [5], the viability at 1000 molar ratio was determined as 60%. The IC50 in [6] came to 375 nM.

With `CO[C@@H]1CC[C@@]2(C)[C@@H](CC[C@@]3(C)C[C@]45CC[C@@H]6C(C)(C)[C@H](OC(=O)CC(C)(C)C(=O)O)CC[C@@]6(C)[C@@]4(CC[C@@H]32)O5)C1(C)C`, the Activity is 0% in the data set with Raji [1]; 26.6% in the data set with Raji [2]; 89.6% in the data set with Raji [4]; 18 mm in the data set on Mus musculus [9]; 17 mm with Mus musculus [10]; “Non-toxic” in the data set listed under Mus musculus [11]. The Activity result in the data set filed under Mus musculus [12], in the data set with Mus musculus [13], in the data set filed under Mus musculus [14] and in the data set filed under Mus musculus [15] was “Non-toxic” in each case. Moreover, the EA activation relative to control in the data set on Raji [3] was determined as 68.4%. In addition, in data set [5], the viability at 1000 molar ratio was found to be 60%. Further, the IC50 in data set [6] is 230 nM. The “inhibition (INH)” value came to 26.6% in the data set with Mus musculus [7] and 93.3% with Mus musculus [8].

These data come from ChEMBL document CHEMBL1821568, “Conjugates of 3α-methoxyserrat-14-en-21β-ol (PJ-1) and 3β-methoxyserrat-14-en-21β-ol (PJ-2) as cancer chemopreventive agents” (Eur J Med Chem, 2011).
